Compound activity: PubChem BioAssay, several laboratories
An excerpt weighted towards active compounds, which were near 4.9% of everything screened.
STAT1 activator = STAT1 signaling activators, primary screen, cell-based, HTS, luciferase reporter. NIH 3T3 STAT1-luciferase reporter, IFN-gamma, luminescence; 100% = IFN-gamma alone, no compound. activation (% of control), % at 5.5 µM. hit rate 2.6% among 200,000;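 active means activation above the screen-wide mean activation plus 3 SD, cut at about 130% in these data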;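 further: raw ratio to IFN-gamma control signal so 100% means no change and 0% no light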
FLuc inh counter = firefly luciferase enzyme inhibitors, primary screen, artefact control for luciferase-based inhibitor screens, biochemical, luminescence, ATPLite | Luciferin 4-monooxygenase (Photinus pyralis), P08659 | 10 min | inhibition, % at 10 µM | hit rate 1.5% among 200,000 | AID 1006, 2008;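 active means inhibition above about 50% when tested at 10 µM, limit read from the data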
Target sequence (P08659 whole entry, looked up): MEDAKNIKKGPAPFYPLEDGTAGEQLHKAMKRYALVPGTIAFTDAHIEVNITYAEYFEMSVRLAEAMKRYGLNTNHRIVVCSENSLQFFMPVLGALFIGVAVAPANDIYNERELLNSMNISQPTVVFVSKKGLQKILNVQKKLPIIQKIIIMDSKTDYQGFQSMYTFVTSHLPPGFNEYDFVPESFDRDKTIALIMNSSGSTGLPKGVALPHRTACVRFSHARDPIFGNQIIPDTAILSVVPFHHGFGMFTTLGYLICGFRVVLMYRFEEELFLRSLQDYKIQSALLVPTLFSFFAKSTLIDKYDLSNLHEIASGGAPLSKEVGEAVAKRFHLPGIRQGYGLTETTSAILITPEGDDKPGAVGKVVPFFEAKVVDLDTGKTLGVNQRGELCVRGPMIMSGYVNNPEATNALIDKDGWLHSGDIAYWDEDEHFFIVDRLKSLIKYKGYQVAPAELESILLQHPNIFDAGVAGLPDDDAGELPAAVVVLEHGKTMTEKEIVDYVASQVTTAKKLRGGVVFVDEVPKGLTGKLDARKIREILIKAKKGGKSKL
STAT1 inh = STAT1 signaling inhibitors, primary screen, cell-based, HTS, luciferase reporter. hit rate 0.35% among 200,000. NIH 3T3 STAT1-luciferase reporter, IFN-gamma, luminescence. AID 920, 2007. inhibition, % at 5.5 µM;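 active means inhibition above a set limit, the mean inhibition across all tested compounds plus 3 SD, cut at about 34% in these data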;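 further: 0% = IFN-gamma with DMSO and 100% = IFN-gamma with 300 µM nifuroxazide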
FLuc act counter = FLuc activators, initial screening, artefact control for FLuc-dependent activation tests, biochemical, ATPlite luminescence. ATPlite luciferase biochemical, 10 min; 0 = ATP-free wells, 1 = DMSO control. activation factor at 10 µM. 200,000 tested, under 10 active. AID 1027, 2008;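 active means luciferase activation factor, scaled between plate controls, of at least 2 with compound at 10 µM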
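System: luciferase plus luciferin reagent, cell-free; medium: PBS as buffer for the ATP substrate; dosing: test compounds dosed from 2 mM stocks in 100% DMSO; timing: 10 min post-reagent at room temperature; measured by: luminescence measurement of luciferase light output; evaluation: luciferase activation, seen as luminescence increase over controls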
STAT3 inh = IL-6 driven STAT3 reporter inhibitors, primary screen, U3A cells, luciferase, luminescence, MLSCN library | inhibition, % at 5.5 µM | hit rate 0.89% among 190,000 | IL-6 STAT3-luciferase reporter; host cell line lacks STAT1 | AID 862, 2007;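 active means inhibition above the mean inhibition across all screened compounds plus 3 SD, cut at about 44% in these data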;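 further: 0% = DMSO only wells and 100% = 100 µM nifuroxazide control wells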
STAT3 act = IL-6 driven STAT3 reporter potentiators, primary screen, U3A cells, luciferase, luminescence, MLSCN library; IL-6 STAT3-luciferase reporter; 100% = signal with IL-6 EC80 alone; activation (% of control), % at 5.6 µM; hit rate 0.91% among 190,000;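 active means activation above the screen-wide mean of compound activation plus 3 SD, cut at about 130% in these data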;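 further: 0% = background luminescence of wells with medium and substrate only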
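Material: human U3A cells carrying STAT3-luciferase construct. Measured by: reporter luminescence signal. Timing: compound 1 h, then IL-6 6 h at 37 °C.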
Starred values were filed as active, the others as inactive.

SMILES	STAT1 activator	FLuc inh counter	STAT1 inh	FLuc act counter	STAT3 inh	STAT3 act
CCOC(=O)/C(C#N)=C/Nc1ccccc1OC	145*	44	-50	0.6	-3	109
O=C(Nc1ccc2c(c1)OCO2)c1cnccn1	130*	21	-35	0.8	0	106
CCCCCC(/C=N/Nc1ccc(S(=O)(=O)N2CCOCC2)cc1[N+](=O)[O-])=C\c1ccccc1	93	-1	7	1	10	92
COc1cc(/C=C2\CC/C(=C\c3cc(OC)c(O)c(OC)c3)C2=O)cc(OC)c1O	132*	-2	-36	1	2	102
CCOC(=O)N1CCN(C(=O)c2cc(-c3ccc(OCC)cc3)nc3ccccc23)CC1	146*	92*	-51	0.1	-1	103
Cc1c(/C=C/C(=O)c2ccc(C(C)C)cc2)cnn1C	114	58*	-17	0.4	23	88
Cc1ccccc1C1=N/C(=C/c2cccs2)C(=O)O1	98	85*	2	0.2	6	106
CCC/C=N/NC(=O)c1cccc(Br)c1	104	-9	-6	1.1	9	103
O=C(COC(=O)c1ncc(Cl)c(Cl)c1Cl)Nc1ccccc1OC(F)F	102	-7	-2	1.1	-40	134*
Cc1ccc(CN=c2c([N+](=O)[O-])nn(-c3ccc(Cl)cc3)n2O)cc1	140*	4	-46	1	15	91
O=c1c(Cl)c(Nc2cccc(Cl)c2)cnn1-c1nc2ccccc2s1	150*	40	-56	0.6	7	92
CN1C(=O)CSc2ccc(NC(=O)Nc3ccccn3)cc21	142*	20	-46	0.8	23	84
Cc1cc(OC(C)C(N)=O)nc(-c2ccccc2)n1 (stereo not drawn)	92	-4	8	1	-8	108
CCOc1ccc(NC(=O)c2ccc(NC(=O)COC(=O)Cc3ccc(OC)cc3)cc2)cc1	136*	-5	-38	1.1	-25	124
COC(=O)c1ccc2nc(NC(=O)CSCC(=O)OCC(=O)c3ccccc3)sc2c1	111	8	-10	0.9	-10	106
CCCCN1C(=O)/C(=C/C=C2\SCCN2C)SC1=S	130*	12	-32	0.9	-7	111
CCOC(=O)/C(=C\c1cccc(O)c1)c1nc2sc(C)c(C)c2c(=O)[nH]1	73	1	31	1	35	69
CC(=O)c1cc(-c2ccccc2)n(CC(=O)Nc2cccc(C)c2)c1C	95	-8	6	1.1	-5	104
CN(C)c1ccc(/C=N/n2ncc3ccccc32)cc1	150*	60*	-55	0.4	12	95
Cc1ccc(C(=O)Nc2ccc3c(c2)OCO3)cc1	82	88*	20	0.1	32	72
CC(NC(=S)NCc1ccc(F)cc1)C12CC3CC(CC(C3)C1)C2 (stereo not drawn)	89	-5	11	1	3	101
COCCNC(=O)CCSc1nc(-c2ccc(OC)cc2)cc(C(F)(F)F)n1	104	-11	1	1.1	8	96
COc1ccc(-c2cc3nnc(-c4ccccc4)nc3s2)cc1	135*	24	-37	0.8	5	95
Cc1cccc(-c2noc(Cc3ccccc3)n2)c1	135*	6	-38	0.9	1	108
O=C(Cc1nn[nH]n1)c1ccccc1O	104	-6	-5	1.1	3	100
SMILES	STAT1 activator	FLuc inh counter	STAT1 inh	FLuc act counter	STAT3 inh	STAT3 act
O=C(N/C=C/c1ccccc1)Nc1ccc(Cl)cc1	141*	6	-45	0.9	7	95
Cc1cccc(N(C(=O)c2nsc(Cl)c2Cl)C(C(=O)NC2CCCC2)c2ccc(O)cc2)c1 (stereo not drawn)	93	-6	7	1.1	-3	102
O=C(Nc1nc2ccccc2[nH]1)C1CC1	124	4	-27	1	3	104
Cc1ccc(-c2nc(N3CCOCC3)sc2C(=O)N2CCCCC2)cc1	92	-1	9	1	10	90
COc1ccc(/C=N/NC(=O)c2cc(C(C)(C)C)[nH]n2)cc1COc1ccc(F)cc1F	91	-2	8	1	30	77
c1ccc(SCc2nc(-c3ccncc3)no2)cc1	129*	7	-33	0.9	-17	117
Cc1ccn2cc(CSc3ccccc3)nc2c1	131*	42	-33	0.6	11	94
O=C(NCCCN1CCOCC1)c1ccc(CNS(=O)(=O)c2ccc(Br)cc2)cc1	106	-5	-6	1.1	20	89
CC(C)(C)c1cc(NC(=O)c2ccc(OC3CCCC3)cc2)no1	114	1	-16	1	5	98
CCC(=O)Nc1cc(C(=O)OCC(=O)c2ccccc2)ccc1C	144*	16	-48	0.8	-25	122
O=S(=O)(c1ccc(S(=O)(=O)N(Cc2cccs2)CC2CCCO2)cc1)N1CCCCC1 (stereo not drawn)	129*	-4	-32	1	10	95
COc1cccc(/C=N/N2CCOCC2)c1O	112	63*	-14	0.4	3	94
CC(C)COC(=O)Nc1nnc(Cc2ccccc2)s1	133*	-3	-35	1	-11	118
COC(=O)c1cn(CC(=O)N2C(C)CCCC2C)c2ccccc12 (stereo not drawn)	104	-4	-8	1	-1	104
Cc1nc(NCc2ccco2)c2c3c(sc2n1)CCC3	150*	-9	-54	1.1	-76	167*
COc1ccc2c(c1)OC/C(=C/c1cccs1)C2=O	147*	87*	-52	0.1	12	94
CN(C)c1ccc(C(=S)NCc2ccco2)cc1	134*	3	-37	1	29	79
c1c2c(cc3sc(N4CCOCC4)nc13)OCCO2	53	84*	51*	0.2	89*	23
Cc1ccc(NC(=O)c2cc3ccccc3oc2=O)cc1S(=O)(=O)N(C)C	45	87*	58*	0.1	100*	20
CCOc1ccc(Nc2cc(C)nc3nc(C)nn23)cc1	102	-6	-2	1.1	10	91
Cc1ccccc1C(OCCN(C(C)C)C(C)C)c1ccccc1 (stereo not drawn)	95	0	6	1	1	101
CCOC(=O)C1CCCN(Cc2nc(Cc3ccccc3Cl)no2)C1 (stereo not drawn)	102	-2	-4	1	7	98
CC(=O)Oc1ccc2c(c1)C(=O)c1ccccc1CO2	100	66*	0	0.3	11	95
